This is an account of results in ChEMBL document CHEMBL1921795, “Discovery, synthesis, and structure-activity relationship development of a series of N-4-(2,5-dioxopyrrolidin-1-yl)phenylpicolinamides (VU0400195, ML182): characterization of a novel positive allosteric modulator of the metabotropic glutamate receptor 4 (mGlu(4)) with oral efficacy in an …” (J Med Chem, 2011).

The subject of data set [1] is Rattus norvegicus. The data set is described as follows: AUC (0 to 24 hrs) in Sprague-Dawley rat at 10 mg/kg, po by LC/MS analysis. The class given is ADME, organism-based, Plasma. On the set-up: time < 24 hr, dose 10 mg/kg, route oral. To be noted: in vivo.
Data set [2] is described as follows: Half life in rhesus monkey at 1 mg/kg, iv by LC/MS analysis. Type of data set: ADME, organism-based, Macaca mulatta. On the set-up: dose 1 mg/kg, route intravenous. The settings on record: in vivo. A digest of the protocol:
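Rhesus monkeys (8-11 kg) tranquilized with ketamine 10 mg/kg im and Telazol 3 mg/kg im. Compound given iv at 1 mg/kg, blood collected, plasma analysed by LC/MS/MS (MRM, positive ESI).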

For data set [3], the system named is Rattus norvegicus. The data set is described as follows: Cmax in Sprague-Dawley rat at 10 mg/kg, po by LC/MS analysis. The class given is ADME, organism-based. On the set-up: dose 10 mg/kg, route oral. The settings on record: in vivo.
The nature of data set [4]: Half life in iv dosed Beagle dog. The class given is ADME, organism-based, Canis lupus familiaris. To be noted: in vivo.
For data set [5], the system named is Rattus norvegicus. The data set is described as follows: Oral bioavailability in Sprague-Dawley rat at 10 mg/kg by LC/MS analysis. The class given is ADME, organism-based. The settings on record: in vivo.
Data set [6] relates to Rattus norvegicus. The experiment in a line: Volume of distribution at steady state in Sprague-Dawley rat at 1 mg/kg, iv by LC/MS analysis. The class given is ADME, organism-based. On the set-up: dose 1 mg/kg, route intravenous. The settings on record: in vivo. A digest of the protocol:
(§1)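 Male Sprague-Dawley rats (n=2, 250-300 g), carotid and jugular cannulated; 1 mg/kg iv via jugular catheter in 20% DMSO/80% saline. Arterial blood from pre-dose to 24 h, EDTA plasma analysed by LC/MS/MS; noncompartmental analysis of individual profiles.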

For data set [7], the system named is Rattus norvegicus. The experiment in a line: AUC (0 to 24 hrs) in Sprague-Dawley rat at 1 mg/kg, iv by LC/MS analysis. Type of data set: ADME, organism-based, Plasma. To be noted: in vivo. On the set-up: time < 24 hr, dose 1 mg/kg, route intravenous. A digest of the protocol:
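Male Sprague-Dawley rats (n=2, 250-300 g) with carotid artery and jugular vein catheters, acclimated about one week, fed ad libitum. Dose given through the jugular catheter in 20% DMSO/80% saline at 1 mL/kg. Carotid blood drawn pre-dose and at 2, 7, 15, 30 min and 1, 2, 4, 7, 24 h into chilled EDTA tubes. Plasma measured by LC/MS/MS; parameters from noncompartmental analysis of individual profiles.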

Data set [8] has as its system Rattus norvegicus. The data set is described as follows: Half life in Sprague-Dawley rat at 1 mg/kg, iv by LC/MS analysis. The settings on record: in vivo. Type of data set: ADME, organism-based. On the set-up: dose 1 mg/kg, route intravenous. In a few lines: as §1
The target in data set [9] is Metabotropic glutamate receptor 2 (Rattus norvegicus) (UniProt P31421). The experiment in a line: Activity at rat mGlu2 at 10 uM by thallium flux assay. A digest of the protocol:
(§2)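 HEK-293 cells co-expressing rat mGlu2, 3, 7 or 8 with GIRK channels, thallium flux read-out. Compound at 10 µM added, then 2.5 min later a full concentration-response of glutamate (L-AP4 for mGlu7). Left shift >2-fold scored as potentiation; right shift >2-fold or ≥75% drop in max response scored as antagonism.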

In data set [10] the target is Metabotropic glutamate receptor 8 (Rattus norvegicus) (UniProt P70579). The data set is described as follows: Antagonist activity at rat mGlu8 receptor at 10 uM by thallium flux assay. The class given is functional. A digest of the protocol: as §2
Data set [11] deals with Rattus norvegicus. The data set is described as follows: Reversal of haloperidol-induced catalepsy in Sprague-Dawley rat at 0.1 to 30 mg/kg, po administered 60 mins after haloperidol-challenge measured after 30 mins. Type of data set: functional, organism-based. In a few lines:
(§3)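 Male Sprague-Dawley rats (275–300 g). Haloperidol 0.75 mg/kg i.p. (in 8.5% lactic acid, pH 6) given 60 min before oral compound (0.1–56.6 mg/kg) or vehicle (10% Tween 80). Catalepsy tested 30 min later: forepaws placed on a horizontal bar 6 cm high; latency to remove paws timed, 30 s cutoff.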

Data set [12] addresses Metabotropic glutamate receptor 5 (Rattus norvegicus) (UniProt P31424). The experiment in a line: Positive allosteric modulation of rat mGlu5 receptor expressed in human HEK293 cells assessed as potentiation of glutamate-induced calcium mobilization at 10 uM relative to (-)-PHCCC. Type of data set: functional, cell-based. A digest of the protocol:
(§4)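 HEK cells expressing rat mGlu5, calcium mobilization by double addition. 10 µM compound or vehicle was added, then a full glutamate concentration-response 2.5 min later. A left shift >2-fold was scored as potentiation. A right shift >2-fold or ≥75% loss of maximum was scored as antagonism. Mean ± SEM of three experiments in singlicate.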
In general terms: Calcium flux is commonly read through the fluorescence of an indicator in the cells.

Data set [13] concerns the target Metabotropic glutamate receptor 1 (Rattus norvegicus) (UniProt P23385). The experiment in a line: Positive allosteric modulator activity at rat mGlu1 receptor expressed in human HEK293 at 10 uM by calcium mobilization assay. Type of data set: functional, cell-based. In a few lines:
(§5)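 HEK cells expressing rat mGlu1 (plated 15,000 cells/well in DMEM, 10% dialyzed FBS, 20 mM HEPES). Fluo-4 calcium mobilization. Compound at 10 µM added, then 2.5 min later a full glutamate concentration-response. Left shift >2-fold scored as potentiation; right shift >2-fold or ≥75% drop in max response scored as antagonism.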

Data set [14] has as its target Metabotropic glutamate receptor 3 (Rattus norvegicus) (UniProt P31422). The experiment in a line: Positive allosteric modulator activity at rat mGlu3 receptor at 10 uM by thallium flux assay. A digest of the protocol: as §2
For data set [15], the target named is Metabotropic glutamate receptor 8 (Rattus norvegicus) (UniProt P70579). The data set is described as follows: Positive allosteric modulator activity at rat mGlu8 receptor at 10 uM by thallium flux assay relative to glutamate.
In data set [16] the target is Metabotropic glutamate receptor 3 (Rattus norvegicus) (UniProt P31422). The data set is described as follows: Antagonist activity at rat mGlu3 at 10 uM by thallium flux assay. The class given is functional. A digest of the protocol: as §2
Data set [17] concerns the target Metabotropic glutamate receptor 4 (Rattus norvegicus) (UniProt P31423). The experiment in a line: Positive allosteric modulation of rat mGlu4 receptor assessed as potentiation of glutamate-induced thallium flux relative to (-)-PHCCC. On the set-up: concentration or dose not given beside the values.
The target in data set [18] is Metabotropic glutamate receptor 3 (Rattus norvegicus) (UniProt P31422). The experiment in a line: Activity at rat mGlu3 at 10 uM by thallium flux assay. A digest of the protocol:
as §2

The target of data set [19] is Metabotropic glutamate receptor 1 (Rattus norvegicus) (UniProt P23385). The data set is described as follows: Antagonist activity at rat mGlu1 at 10 uM by calcium mobilization assay. The class given is functional. A digest of the protocol:
as §5

Data set [20] has as its target Metabotropic glutamate receptor 7 (Rattus norvegicus) (UniProt P35400). The experiment in a line: Positive allosteric modulator activity at rat mGlu7 receptor assessed as potentiation of glutamate-induced thallium flux at 10 uM relative to (-)-PHCCC.
The target is the same in data set [21]. The data set is described as follows: Antagonist activity at rat mGlu7 receptor at 10 uM by thallium flux assay. Type of data set: functional. In a few lines:
as §2

Data set [22] addresses Metabotropic glutamate receptor 8 (Rattus norvegicus) (UniProt P70579). The experiment in a line: Positive allosteric modulator activity at rat mGlu8 receptor at 10 uM by thallium flux assay. In a few lines: as §2
The target of data set [23] is Metabotropic glutamate receptor 2 (Rattus norvegicus) (UniProt P31421). The data set is described as follows: Positive allosteric modulator activity at rat mGlu2 receptor at 10 uM by thallium flux assay. A digest of the protocol:
as §2

Data set [24] addresses Metabotropic glutamate receptor 5 (Rattus norvegicus) (UniProt P31424). The data set is described as follows: Antagonist activity at rat mGlu5 receptor at 10 uM by calcium mobilization assay. Type of data set: functional. A digest of the protocol: as §4
Data set [25] addresses T1, Metabotropic glutamate receptor 6 (Homo sapiens, UniProt O15303). The experiment in a line: Antagonist activity at human mGlu6 receptor at 10 uM by thallium flux assay.
Data set [26] concerns the target T1, Metabotropic glutamate receptor 6. The data set is described as follows: Positive allosteric modulator activity at human mGlu6 receptor assessed as potentiation of glutamate-induced thallium flux at 10 uM relative to (-)-PHCCC. A digest of the protocol:
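Cells expressing human mGlu6 with GIRK channels, thallium flux double-addition protocol. 10 µM compound or vehicle was added, then a full glutamate concentration-response 2.5 min later. A left shift >2-fold was scored as potentiator activity. A right shift >2-fold or max depression ≥75% was scored as antagonist activity. Mean ± SEM of three experiments in singlicate.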

For data set [27], the target named is Metabotropic glutamate receptor 4 (Homo sapiens, UniProt Q14833). The data set is described as follows: Positive allosteric modulation of human mGlu4 receptor expressed in CHO cells coexpressing Gqi5 assessed as potentiation of glutamate-induced calcium mobilization relative to (-)-PHCCC. Type of data set: functional, cell-based. A digest of the protocol: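 CHO cells stably expressing human mGlu4 with chimeric Gqi5, plated overnight, loaded 45 min at 37 °C with 1 µM Fluo-4 AM. Compound (10-point, 1:3 dilutions) was added about 2.5 min before an EC20 glutamate, then EC80 glutamate 2 min later. Ca2+ fluorescence read at 470/540 nm. Four-parameter logistic fit.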

Data set [28] addresses Metabotropic glutamate receptor 2 (Rattus norvegicus) (UniProt P31421). The experiment in a line: Antagonist activity at rat mGlu2 at 10 uM by thallium flux assay. The class given is functional. In a few lines: as §2
Data set [29] has as its target Metabotropic glutamate receptor 1 (Rattus norvegicus) (UniProt P23385). The experiment in a line: Activity at rat mGlu1 at 10 uM by calcium mobilization assay. Type of data set: functional. In a few lines:
as §5

The test system of data set [30] is Rattus norvegicus. The experiment in a line: Reversal of haloperidol-induced catalepsy in Sprague-Dawley rat at 56.6 mg/kg, po administered 60 mins after haloperidol-challenge measured after 30 mins. The class given is functional, organism-based. On the set-up: dose 56.6 mg/kg. A digest of the protocol:
as §3

Active and inactive are the calls of the source. Some results are limits rather than exact numbers.

The term AUC denotes concentration integrated over time. In general, half-life refers to the time needed for the level to fall by half in the phase considered. As a reminder, the Cmax is the maximum level reached in the sampled fluid or tissue. Broadly, the Vdss is the apparent volume that relates the amount in the body to the concentration in plasma or blood.

Sequence of Metabotropic glutamate receptor 3 (Rattus norvegicus) (P31422 23-879 limits assumed): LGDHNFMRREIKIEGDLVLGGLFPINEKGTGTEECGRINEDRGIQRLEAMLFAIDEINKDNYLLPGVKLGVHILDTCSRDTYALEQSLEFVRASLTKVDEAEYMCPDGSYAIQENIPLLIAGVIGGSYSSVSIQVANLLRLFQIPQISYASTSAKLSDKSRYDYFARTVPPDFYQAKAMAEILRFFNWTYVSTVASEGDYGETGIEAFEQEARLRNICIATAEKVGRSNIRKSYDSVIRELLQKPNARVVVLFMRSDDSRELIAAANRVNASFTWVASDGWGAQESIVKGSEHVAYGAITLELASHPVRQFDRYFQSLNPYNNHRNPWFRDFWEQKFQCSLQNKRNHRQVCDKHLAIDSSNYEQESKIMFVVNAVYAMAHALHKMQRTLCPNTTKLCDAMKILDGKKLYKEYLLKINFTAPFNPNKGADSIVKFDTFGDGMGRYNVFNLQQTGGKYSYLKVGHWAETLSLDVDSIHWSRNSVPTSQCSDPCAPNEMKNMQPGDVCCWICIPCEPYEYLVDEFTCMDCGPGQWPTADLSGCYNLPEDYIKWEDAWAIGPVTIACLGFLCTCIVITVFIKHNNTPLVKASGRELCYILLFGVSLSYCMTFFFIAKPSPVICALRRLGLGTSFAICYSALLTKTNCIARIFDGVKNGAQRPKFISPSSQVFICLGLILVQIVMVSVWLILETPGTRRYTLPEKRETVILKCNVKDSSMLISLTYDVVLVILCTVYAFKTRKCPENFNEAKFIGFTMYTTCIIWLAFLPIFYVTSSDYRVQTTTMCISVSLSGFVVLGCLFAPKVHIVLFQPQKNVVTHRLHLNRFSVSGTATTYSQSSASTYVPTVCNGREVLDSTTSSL
Sequence of Metabotropic glutamate receptor 8 (Rattus norvegicus) (P70579 whole entry): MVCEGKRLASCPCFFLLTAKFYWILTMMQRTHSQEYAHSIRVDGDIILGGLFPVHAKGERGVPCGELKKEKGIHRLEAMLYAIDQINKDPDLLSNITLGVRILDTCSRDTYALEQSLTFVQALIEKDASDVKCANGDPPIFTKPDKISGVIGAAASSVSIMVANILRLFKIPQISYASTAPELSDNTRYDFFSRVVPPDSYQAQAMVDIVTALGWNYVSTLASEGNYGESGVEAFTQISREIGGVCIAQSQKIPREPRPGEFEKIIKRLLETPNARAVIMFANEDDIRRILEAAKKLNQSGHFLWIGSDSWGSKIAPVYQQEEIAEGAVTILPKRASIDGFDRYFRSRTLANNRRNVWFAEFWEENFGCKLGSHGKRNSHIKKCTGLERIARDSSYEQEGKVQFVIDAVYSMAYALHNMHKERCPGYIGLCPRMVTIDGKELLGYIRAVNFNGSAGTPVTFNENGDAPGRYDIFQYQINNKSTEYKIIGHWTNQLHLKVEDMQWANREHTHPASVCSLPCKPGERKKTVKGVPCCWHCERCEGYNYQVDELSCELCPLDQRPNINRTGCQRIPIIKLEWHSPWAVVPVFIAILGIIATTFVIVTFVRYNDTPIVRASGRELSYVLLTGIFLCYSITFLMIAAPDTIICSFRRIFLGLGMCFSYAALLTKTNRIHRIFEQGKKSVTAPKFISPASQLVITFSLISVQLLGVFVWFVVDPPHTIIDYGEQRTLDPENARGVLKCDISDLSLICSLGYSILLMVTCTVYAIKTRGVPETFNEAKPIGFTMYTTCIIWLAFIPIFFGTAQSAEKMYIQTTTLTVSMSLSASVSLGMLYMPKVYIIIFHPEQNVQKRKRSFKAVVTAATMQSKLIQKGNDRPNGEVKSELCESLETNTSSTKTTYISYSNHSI
Sequence of Metabotropic glutamate receptor 2 (Rattus norvegicus) (P31421 19-872 limits assumed): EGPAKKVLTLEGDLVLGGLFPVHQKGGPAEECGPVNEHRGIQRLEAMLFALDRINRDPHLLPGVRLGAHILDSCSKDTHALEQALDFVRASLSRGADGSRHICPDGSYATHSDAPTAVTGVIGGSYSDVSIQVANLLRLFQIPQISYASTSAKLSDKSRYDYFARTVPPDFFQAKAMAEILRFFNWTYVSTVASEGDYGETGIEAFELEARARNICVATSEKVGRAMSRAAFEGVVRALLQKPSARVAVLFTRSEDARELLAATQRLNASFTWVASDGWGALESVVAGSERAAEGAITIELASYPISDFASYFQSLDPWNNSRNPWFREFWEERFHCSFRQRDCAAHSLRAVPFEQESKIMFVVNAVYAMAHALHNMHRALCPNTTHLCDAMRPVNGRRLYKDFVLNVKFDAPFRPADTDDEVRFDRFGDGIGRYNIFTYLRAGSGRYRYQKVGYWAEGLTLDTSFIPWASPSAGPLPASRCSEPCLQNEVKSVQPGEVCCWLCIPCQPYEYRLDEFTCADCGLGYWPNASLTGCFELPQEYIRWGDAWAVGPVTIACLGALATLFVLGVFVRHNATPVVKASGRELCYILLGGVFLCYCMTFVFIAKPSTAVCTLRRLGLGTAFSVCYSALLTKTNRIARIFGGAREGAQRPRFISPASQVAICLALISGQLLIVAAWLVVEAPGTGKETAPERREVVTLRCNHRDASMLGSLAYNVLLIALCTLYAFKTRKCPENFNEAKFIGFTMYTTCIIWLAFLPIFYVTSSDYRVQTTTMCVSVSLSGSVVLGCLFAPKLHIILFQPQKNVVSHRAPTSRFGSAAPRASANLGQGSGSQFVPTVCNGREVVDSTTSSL
Sequence of Metabotropic glutamate receptor 1 (Rattus norvegicus) (P23385 19-1199 limits assumed): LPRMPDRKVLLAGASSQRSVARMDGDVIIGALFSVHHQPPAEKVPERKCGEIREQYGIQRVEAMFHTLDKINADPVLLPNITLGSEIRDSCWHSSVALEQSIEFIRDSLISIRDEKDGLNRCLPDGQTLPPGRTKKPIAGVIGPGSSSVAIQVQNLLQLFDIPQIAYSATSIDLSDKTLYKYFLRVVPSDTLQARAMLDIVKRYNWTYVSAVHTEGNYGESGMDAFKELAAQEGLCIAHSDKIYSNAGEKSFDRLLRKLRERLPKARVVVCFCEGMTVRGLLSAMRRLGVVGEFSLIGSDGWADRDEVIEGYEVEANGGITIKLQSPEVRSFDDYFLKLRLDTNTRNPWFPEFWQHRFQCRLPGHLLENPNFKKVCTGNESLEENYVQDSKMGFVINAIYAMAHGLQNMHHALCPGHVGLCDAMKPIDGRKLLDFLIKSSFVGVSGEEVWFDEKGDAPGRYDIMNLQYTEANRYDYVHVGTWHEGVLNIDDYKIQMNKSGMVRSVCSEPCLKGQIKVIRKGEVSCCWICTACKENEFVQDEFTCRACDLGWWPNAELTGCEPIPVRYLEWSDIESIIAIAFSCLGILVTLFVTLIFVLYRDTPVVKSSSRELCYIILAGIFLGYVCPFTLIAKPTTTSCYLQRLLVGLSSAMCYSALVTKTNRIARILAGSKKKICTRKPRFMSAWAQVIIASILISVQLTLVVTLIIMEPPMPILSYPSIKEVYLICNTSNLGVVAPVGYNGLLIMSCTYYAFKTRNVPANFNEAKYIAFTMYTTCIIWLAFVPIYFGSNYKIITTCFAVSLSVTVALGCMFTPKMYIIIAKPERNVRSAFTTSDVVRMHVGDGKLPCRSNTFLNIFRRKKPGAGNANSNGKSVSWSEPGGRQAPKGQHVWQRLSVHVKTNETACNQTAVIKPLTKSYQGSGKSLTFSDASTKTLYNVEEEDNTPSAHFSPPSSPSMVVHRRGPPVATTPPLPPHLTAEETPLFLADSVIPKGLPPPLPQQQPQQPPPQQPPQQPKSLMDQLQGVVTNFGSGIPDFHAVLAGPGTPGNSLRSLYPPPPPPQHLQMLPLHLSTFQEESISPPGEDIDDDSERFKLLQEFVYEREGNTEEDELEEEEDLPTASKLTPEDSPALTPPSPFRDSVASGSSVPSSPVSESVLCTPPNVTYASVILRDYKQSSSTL
Sequence of Metabotropic glutamate receptor 5 (Rattus norvegicus) (P31424 21-1203 limits assumed): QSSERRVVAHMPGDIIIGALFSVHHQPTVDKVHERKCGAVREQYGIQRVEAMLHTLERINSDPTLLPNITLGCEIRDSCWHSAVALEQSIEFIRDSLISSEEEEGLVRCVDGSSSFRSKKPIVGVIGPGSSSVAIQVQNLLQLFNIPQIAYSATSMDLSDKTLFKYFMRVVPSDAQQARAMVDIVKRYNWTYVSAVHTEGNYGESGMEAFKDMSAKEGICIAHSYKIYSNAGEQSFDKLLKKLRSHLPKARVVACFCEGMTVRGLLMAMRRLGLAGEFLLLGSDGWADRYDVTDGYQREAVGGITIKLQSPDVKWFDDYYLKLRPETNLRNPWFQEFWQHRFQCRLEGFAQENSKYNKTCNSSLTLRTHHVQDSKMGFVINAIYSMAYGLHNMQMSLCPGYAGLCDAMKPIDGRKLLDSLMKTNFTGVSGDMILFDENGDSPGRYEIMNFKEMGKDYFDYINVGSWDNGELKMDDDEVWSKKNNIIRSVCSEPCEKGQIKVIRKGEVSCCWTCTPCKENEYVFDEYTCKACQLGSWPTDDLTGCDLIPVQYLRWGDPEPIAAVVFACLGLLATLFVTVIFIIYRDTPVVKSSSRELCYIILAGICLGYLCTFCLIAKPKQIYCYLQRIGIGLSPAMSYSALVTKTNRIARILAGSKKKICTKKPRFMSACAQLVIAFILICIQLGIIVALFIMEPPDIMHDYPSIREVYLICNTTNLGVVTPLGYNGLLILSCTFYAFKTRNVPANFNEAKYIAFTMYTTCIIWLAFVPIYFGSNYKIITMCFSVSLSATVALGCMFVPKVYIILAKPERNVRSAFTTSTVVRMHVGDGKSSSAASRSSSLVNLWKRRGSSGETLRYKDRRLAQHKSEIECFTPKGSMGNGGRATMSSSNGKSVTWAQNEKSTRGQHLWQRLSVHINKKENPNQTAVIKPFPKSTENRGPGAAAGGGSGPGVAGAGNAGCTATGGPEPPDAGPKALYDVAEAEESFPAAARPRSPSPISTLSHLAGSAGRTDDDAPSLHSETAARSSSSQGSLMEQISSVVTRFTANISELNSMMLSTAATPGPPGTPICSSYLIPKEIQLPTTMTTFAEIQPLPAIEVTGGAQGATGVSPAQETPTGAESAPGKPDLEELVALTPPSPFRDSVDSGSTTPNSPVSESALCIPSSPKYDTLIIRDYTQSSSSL

On to `Cl.O=C(Nc1ccc(N2C(=O)CC(c3ccccc3)C2=O)c(Cl)c1)c1ccccn1` (stereo not given), for which the AUC in the data set with Rattus norvegicus [1] turned out to be 2685 ng·h/mL; with Rattus norvegicus [7], 3225 ng·h/mL. The half-life in [2] and in [4] was above 3 h throughout. Further, the Cmax in the data set on Rattus norvegicus [3] amounted to 553 ng/mL. In the data set on Rattus norvegicus [5], the F turned out to be 8.3%. Moreover, the distribution volume (Vdss) with Rattus norvegicus [6] is 0.58 L/kg. Moreover, the t1/2 in the data set on Rattus norvegicus [8] came out at 5.48 h.

With `O=C(Nc1ccc(N2C(=O)[C@@H]3[C@H](C2=O)[C@@H]2C=C[C@H]3C2)c(Cl)c1)c1ccccn1` (mixture of isomers), the outcome in data set [9], in data set [10], in data set [13], in [14], in data set [15] and in data set [16] was inactive. The result in data set [18], in data set [19], in data set [21], in data set [22], in [23] and in [24] was inactive. In addition, the outcome in data set [25], in data set [28] and in data set [29] was inactive. Also, the outcome in the data set with Rattus norvegicus [11] was Active. Also, the Activity in [12] worked out at 64.3%; in data set [17] it was 120%; in [20], 64%; in [26], 45.8%; in [27], 122%.

With `Cc1cc(C)n(-c2cc(NC(=O)CN3CCN(C)CC3)nc(-c3ccco3)n2)n1`, the outcome in the data set on Rattus norvegicus [30] was Active.
